Publication PMC10582670 (Clinical and Translational Science, 2023)
Values joined by “and” are separate entries in the source; they are usually repeats but may differ in a detail not shown here. Equal entries are not always repeated.

System: healthy volunteers
Test: Safety and tolerability
Type: in vivo, human
Outline: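 Healthy volunteers aged 18–55 y, BMI 18–30 kg/m², randomised double-blind 8:2 to once-daily oral drug or placebo for up to 14 days, with follow-up visits on days 21 and 42. Treatment-emergent AEs coded with MedDRA 23.1 and graded with the WHO toxicity scale, alongside ECGs, laboratory tests and vital signs. The safety population was all subjects receiving at least one dose.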

[1] = SAD (fasted) All GDC-8264, n = 28

O=C(c1nc2n(n1)[C@H](c1ccccc1)C[C@@H]2F)C1CC1 [GDC‐8264]
No. of TEAEs (SAD (fasted) 75 mg, n = 5): 8
No. of deaths (SAD (fasted) 75 mg, n = 5): 0 no. of subjects (%)
No. of subjects with at least one Related TEAE (SAD (fasted) 75 mg, n = 5): 1 (20.0) no. of subjects (%)
No. of subjects with at least one Serious TEAE (SAD (fasted) 75 mg, n = 5): 0 no. of subjects (%)
No. of subjects with at least one TEAE (SAD (fasted) 75 mg, n = 5): 3 (60.0) no. of subjects (%)
No. of subjects withdrawn from study due to a TEAE (SAD (fasted) 75 mg, n = 5): 0 no. of subjects (%)
TEAE Abdominal pain (SAD (fasted) 75 mg, n = 5): 0 no. of subjects (%)
TEAE Back pain (SAD (fasted) 75 mg, n = 5): 1 (20.0) no. of subjects (%)
TEAE Catheter site pain (SAD (fasted) 75 mg, n = 5): 0 no. of subjects (%)
TEAE Dermatitis contact (SAD (fasted) 75 mg, n = 5): 2 (40.0) no. of subjects (%)
TEAE Diarrhea (SAD (fasted) 75 mg, n = 5): 0 no. of subjects (%)
TEAE Dizziness (SAD (fasted) 75 mg, n = 5): 0 no. of subjects (%)
TEAE Dyspepsia (SAD (fasted) 75 mg, n = 5): 0 no. of subjects (%)
TEAE Gastrointestinal sounds abnormal (SAD (fasted) 75 mg, n = 5): 1 (20.0) no. of subjects (%)
TEAE Gingivitis (SAD (fasted) 75 mg, n = 5): 0 no. of subjects (%)
TEAE Headache (SAD (fasted) 75 mg, n = 5): 0 no. of subjects (%)
TEAE Medical device site dermatitis (SAD (fasted) 75 mg, n = 5): 0 no. of subjects (%)
TEAE Myalgia (SAD (fasted) 75 mg, n = 5): 1 (20.0) no. of subjects (%)
TEAE Nausea (SAD (fasted) 75 mg, n = 5): 2 (40.0) no. of subjects (%)
TEAE Presyncope (SAD (fasted) 75 mg, n = 5): 0 no. of subjects (%)
TEAE Somnolence (SAD (fasted) 75 mg, n = 5): 0 no. of subjects (%)
No. of TEAEs (SAD (fasted) 150 mg, n = 5): 6
No. of deaths (SAD (fasted) 150 mg, n = 5): 0 no. of subjects (%)
No. of subjects with at least one Related TEAE (SAD (fasted) 150 mg, n = 5): 3 (60.0) no. of subjects (%)
No. of subjects with at least one Serious TEAE (SAD (fasted) 150 mg, n = 5): 0 no. of subjects (%)
No. of subjects with at least one TEAE (SAD (fasted) 150 mg, n = 5): 4 (80.0) no. of subjects (%)
No. of subjects withdrawn from study due to a TEAE (SAD (fasted) 150 mg, n = 5): 0 no. of subjects (%)
TEAE Abdominal pain (SAD (fasted) 150 mg, n = 5): 0 no. of subjects (%)
TEAE Back pain (SAD (fasted) 150 mg, n = 5): 0 no. of subjects (%)
TEAE Catheter site pain (SAD (fasted) 150 mg, n = 5): 0 no. of subjects (%)
TEAE Dermatitis contact (SAD (fasted) 150 mg, n = 5): 1 (20.0) no. of subjects (%)
TEAE Diarrhea (SAD (fasted) 150 mg, n = 5): 0 no. of subjects (%)
TEAE Dizziness (SAD (fasted) 150 mg, n = 5): 0 no. of subjects (%)
TEAE Dyspepsia (SAD (fasted) 150 mg, n = 5): 0 no. of subjects (%)
TEAE Gastrointestinal sounds abnormal (SAD (fasted) 150 mg, n = 5): 1 (20.0) no. of subjects (%)
TEAE Gingivitis (SAD (fasted) 150 mg, n = 5): 0 no. of subjects (%)
TEAE Headache (SAD (fasted) 150 mg, n = 5): 1 (20.0) no. of subjects (%)
TEAE Medical device site dermatitis (SAD (fasted) 150 mg, n = 5): 0 no. of subjects (%)
TEAE Myalgia (SAD (fasted) 150 mg, n = 5): 0 no. of subjects (%)
TEAE Nausea (SAD (fasted) 150 mg, n = 5): 1 (20.0) no. of subjects (%)
TEAE Presyncope (SAD (fasted) 150 mg, n = 5): 0 no. of subjects (%)
TEAE Somnolence (SAD (fasted) 150 mg, n = 5): 0 no. of subjects (%)
No. of TEAEs (SAD (fasted) 225 mg, n = 6): 7
No. of deaths (SAD (fasted) 225 mg, n = 6): 0 no. of subjects (%)
No. of subjects with at least one Related TEAE (SAD (fasted) 225 mg, n = 6): 0 no. of subjects (%)
No. of subjects with at least one Serious TEAE (SAD (fasted) 225 mg, n = 6): 0 no. of subjects (%)
No. of subjects with at least one TEAE (SAD (fasted) 225 mg, n = 6): 3 (50.0) no. of subjects (%)
No. of subjects withdrawn from study due to a TEAE (SAD (fasted) 225 mg, n = 6): 0 no. of subjects (%)
TEAE Abdominal pain (SAD (fasted) 225 mg, n = 6): 0 no. of subjects (%)
TEAE Back pain (SAD (fasted) 225 mg, n = 6): 0 no. of subjects (%)
TEAE Catheter site pain (SAD (fasted) 225 mg, n = 6): 0 no. of subjects (%)
TEAE Dermatitis contact (SAD (fasted) 225 mg, n = 6): 0 no. of subjects (%)
TEAE Diarrhea (SAD (fasted) 225 mg, n = 6): 0 no. of subjects (%)
TEAE Dizziness (SAD (fasted) 225 mg, n = 6): 0 no. of subjects (%)
TEAE Dyspepsia (SAD (fasted) 225 mg, n = 6): 0 no. of subjects (%)
TEAE Gastrointestinal sounds abnormal (SAD (fasted) 225 mg, n = 6): 0 no. of subjects (%)
TEAE Gingivitis (SAD (fasted) 225 mg, n = 6): 0 no. of subjects (%)
TEAE Headache (SAD (fasted) 225 mg, n = 6): 0 no. of subjects (%)
TEAE Medical device site dermatitis (SAD (fasted) 225 mg, n = 6): 2 (33.3) no. of subjects (%)
TEAE Myalgia (SAD (fasted) 225 mg, n = 6): 1 (16.7) no. of subjects (%)
TEAE Nausea (SAD (fasted) 225 mg, n = 6): 0 no. of subjects (%)
TEAE Presyncope (SAD (fasted) 225 mg, n = 6): 1 (16.7) no. of subjects (%)
TEAE Somnolence (SAD (fasted) 225 mg, n = 6): 0 no. of subjects (%)
No. of TEAEs [1]: 33
No. of deaths [1]: 0 no. of subjects (%)
No. of subjects with at least one Related TEAE [1]: 4 (14.3) no. of subjects (%)
No. of subjects with at least one Serious TEAE [1]: 0 no. of subjects (%)
No. of subjects with at least one TEAE [1]: 19 no. of subjects (%) and 19 (67.9) no. of subjects (%)
No. of subjects withdrawn from study due to a TEAE [1]: 0 no. of subjects (%)
TEAE Abdominal pain [1]: 2 (7.1) no. of subjects (%)
TEAE Back pain [1]: 1 (3.6) no. of subjects (%)
TEAE Catheter site pain [1]: 1 (3.6) no. of subjects (%)
TEAE Dermatitis contact [1]: 4 (14.3) no. of subjects (%)
TEAE Diarrhea [1]: 0 no. of subjects (%)
TEAE Dyspepsia [1]: 1 (3.6) no. of subjects (%)
TEAE Gastrointestinal sounds abnormal [1]: 2 (7.1) no. of subjects (%)
TEAE Gingivitis [1]: 0 no. of subjects (%)
TEAE Headache [1]: 4 (14.3) no. of subjects (%)
TEAE Medical device site dermatitis [1]: 2 (7.1) no. of subjects (%)
TEAE Myalgia [1]: 2 (7.1) no. of subjects (%)
TEAE Nausea [1]: 3 (10.7) no. of subjects (%)
TEAE Presyncope [1]: 2 (7.1) no. of subjects (%)
TEAE Somnolence [1]: 0 no. of subjects (%)
No. of TEAEs (SAD (high fat) 75 mg, n = 5): 4
No. of deaths (SAD (high fat) 75 mg, n = 5): 0 no. of subjects (%)
No. of subjects with at least one Related TEAE (SAD (high fat) 75 mg, n = 5): 0 no. of subjects (%)
No. of subjects with at least one Serious TEAE (SAD (high fat) 75 mg, n = 5): 0 no. of subjects (%)
No. of subjects with at least one TEAE (SAD (high fat) 75 mg, n = 5): 2 (40.0) no. of subjects (%)
No. of subjects withdrawn from study due to a TEAE (SAD (high fat) 75 mg, n = 5): 0 no. of subjects (%)
TEAE Abdominal pain (SAD (high fat) 75 mg, n = 5): 0 no. of subjects (%)
TEAE Back pain (SAD (high fat) 75 mg, n = 5): 0 no. of subjects (%)
TEAE Catheter site pain (SAD (high fat) 75 mg, n = 5): 0 no. of subjects (%)
TEAE Dermatitis contact (SAD (high fat) 75 mg, n = 5): 1 (20.0) no. of subjects (%)
TEAE Diarrhea (SAD (high fat) 75 mg, n = 5): 0 no. of subjects (%)
TEAE Dizziness (SAD (high fat) 75 mg, n = 5): 0 no. of subjects (%)
TEAE Dyspepsia (SAD (high fat) 75 mg, n = 5): 0 no. of subjects (%)
TEAE Gastrointestinal sounds abnormal (SAD (high fat) 75 mg, n = 5): 0 no. of subjects (%)
TEAE Gingivitis (SAD (high fat) 75 mg, n = 5): 0 no. of subjects (%)
TEAE Headache (SAD (high fat) 75 mg, n = 5): 1 (20.0) no. of subjects (%)
TEAE Medical device site dermatitis (SAD (high fat) 75 mg, n = 5): 0 no. of subjects (%)
TEAE Myalgia (SAD (high fat) 75 mg, n = 5): 0 no. of subjects (%)
TEAE Nausea (SAD (high fat) 75 mg, n = 5): 1 (20.0) no. of subjects (%)
TEAE Presyncope (SAD (high fat) 75 mg, n = 5): 0 no. of subjects (%)
TEAE Somnolence (SAD (high fat) 75 mg, n = 5): 0 no. of subjects (%)
changes in clinical laboratory results, vital signs, ECGs, or physical examinations (SAD and MAD stages): no significant changes
severity of adverse events in GDC-8264-treated subjects (both stages (SAD and MAD)): mild
